# Legend:
# Assay type in all cases: cell-based
# Conditions in all cases: read-out: MIC of ceftazidime
# [1] = test system: Escherichia coli DH10B cells not expressing any MBL; assay: MIC assay, E. coli DH10B control cells not expressing any MBL
# How it was run: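 Ceftazidime MIC was measured in complex medium against E. coli DH10B carrying no MBL. This strain served as the control for DH10B expressing NDM-1, IMP-1 or VIM-2.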
# [2] = test system: Escherichia coli DH10B cells expressing NDM-1; assay: MIC assay, E. coli DH10B cells expressing NDM-1
# [3] = test system: Escherichia coli DH10B cells expressing VIM-2; assay: MIC assay, E. coli DH10B cells expressing VIM-2
# [4] = test system: Escherichia coli DH10B cells expressing IMP-1; assay: MIC assay, E. coli DH10B cells expressing IMP-1
compound,measurement,setting,value
CC(C)(O/N=C(\C(=O)N[C@@H]1C(=O)N2C(C(=O)[O-])=C(C[n+]3ccccc3)CS[C@H]12)c1csc(N)n1)C(=O)O [ceftazidime],MIC,[1],0.5 µg/mL
same,MIC,[2],256 µg/mL
same,MIC,[3],32 µg/mL
same,MIC,[4],512 µg/mL

# Source: paper PMC6527342 (Journal of chemical information and modeling, 2018)
